Measurements from ChEMBL document CHEMBL3044709, “Antimicrobial furostanol saponins from the seeds of Capsicum annuum L. var. acuminatum” (2002).
Values after ≈ are worked out from the molar mass of the structure shown.

Key:
Type in all cases: functional
Escherichia coli [1] = assay: Antimicrobial activity against Escherichia coli DSM 682 after 48 hr by agar dilution method; settings: DSM 682, 48 h
Procedure, shortened: (§1)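 Agar dilution on standard plate count agar: 0.5 mL of a 2-fold serial dilution of sample mixed into 9.5 mL medium, poured into Petri dishes, organism streaked on the surface. Incubated at 28 °C (36 and 48 h). MIC is the lowest tested concentration with no visible growth.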

Escherichia coli [2] = assay: Antimicrobial activity against Escherichia coli ATCC 35346 after 48 hr by agar dilution method; settings: ATCC 35346, 48 h; procedure, shortened: as §1
Stutzerimonas stutzeri = assay: Antimicrobial activity against Pseudomonas stutzeri ATCC 962 after 48 hr by agar dilution method; settings: ATCC 962, 48 h; procedure, shortened: as §1
Pseudomonas aeruginosa = assay: Antimicrobial activity against Pseudomonas aeruginosa DSM 1117 after 48 hr by agar dilution method; settings: DSM 1117, 48 h; procedure, shortened: as §1
[3] = system: Limosilactobacillus fermentum; assay: Antimicrobial activity against Lactobacillus fermentum DSM 20052 after 48 hr by agar dilution method; settings: DSM 20052, 48 h; procedure, shortened: as §1
Lacticaseibacillus casei = assay: Antimicrobial activity against Lactobacillus casei DSM 20011 after 48 hr by agar dilution method; settings: DSM 20011, 48 h; procedure, shortened: as §1
[4] = system: Lactiplantibacillus plantarum; assay: Antimicrobial activity against Lactobacillus plantarum DSM 20174 after 48 hr by agar dilution method; settings: DSM 20174, 48 h; procedure, shortened: as §1
[5] = system: Lacticaseibacillus rhamnosus; assay: Antimicrobial activity against Lactobacillus rhamnosus DSM 20021 after 48 hr by agar dilution method; settings: DSM 20021, 48 h; procedure, shortened: as §1
Bacillus cereus = assay: Antimicrobial activity against Bacillus cereus DSM 345 after 48 hr by agar dilution method; settings: DSM 345, 48 h; procedure, shortened: as §1
Micrococcus luteus = assay: Antimicrobial activity against Micrococcus luteus DSM 348 after 48 hr by agar dilution method; settings: DSM 348, 48 h; procedure, shortened: as §1
Staphylococcus aureus = assay: Antimicrobial activity against Staphylococcus aureus subsp. aureus DSM 346 after 48 hr by agar dilution method; settings: DSM 346, 48 h; procedure, shortened: as §1
[6] = system: Staphylococcus epidermidis; assay: Antimicrobial activity against Staphylococcus epidermidis DSM 1798 after 48 hr by agar dilution method; settings: DSM 1798, 48 h; procedure, shortened: as §1
Bacillus licheniformis = assay: Antimicrobial activity against Bacillus licheniformis DSM 13=ATCC 14580 after 48 hr by agar dilution method; settings: DSM 13 = ATCC 14580, 48 h; procedure, shortened: as §1
Aspergillus fumigatus = assay: Antimicrobial activity against Aspergillus fumigatus ATCC 1028 after 48 hr by agar dilution method; settings: ATCC 1028, 48 h
Procedure, shortened: (§2)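 Fungi tested by agar dilution in malt agar. Serial 2-fold sample dilutions (0.5 mL) were mixed with 9.5 mL medium and plated, then streaked with the organism. Incubation at 28 °C for 36 and 48 h. MIC is the lowest tested concentration without growth.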

Bacillus subtilis = assay: Antimicrobial activity against Bacillus subtilis DSM 345 after 48 hr by agar dilution method; settings: DSM 345, 48 h; procedure, shortened: as §1
Aspergillus flavus = assay: Antimicrobial activity against Aspergillus flavus ATCC 11655 after 48 hr by agar dilution method; settings: ATCC 11655, 48 h; procedure, shortened: as §2
Aspergillus niger = assay: Antimicrobial activity against Aspergillus niger ATCC 1040 after 48 hr by agar dilution method; settings: ATCC 1040, 48 h; procedure, shortened: as §2
Rhizopus arrhizus = assay: Antimicrobial activity against Rhizopus oryzae ATCC 56536 after 48 hr by agar dilution method; settings: ATCC 56536, 48 h; procedure, shortened: as §2
Trichoderma viride = assay: Antimicrobial activity against Hypocrea rufa ATCC 28020 after 48 hr by agar dilution method; settings: ATCC 28020, 48 h; procedure, shortened: as §2
Setophoma terrestris = assay: Antimicrobial activity against Setophoma terrestris ATCC 11321 after 48 hr by agar dilution method; settings: ATCC 11321, 48 h; procedure, shortened: as §2
Penicillium expansum = assay: Antimicrobial activity against Penicillium expansum ATCC 7861 after 48 hr by agar dilution method; settings: ATCC 7861, 48 h; procedure, shortened: as §2
[7] = system: Hanseniaspora guilliermondii; assay: Antimicrobial activity against Hanseniaspora guilliermondii CBS 465 after 48 hr by agar dilution method; settings: CBS 465, 48 h
Procedure, shortened: (§3)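 Yeast peptone dextrose agar plates, each holding a 2-fold serial dilution of sample (0.5 mL into 9.5 mL medium). Yeast streaked onto the plates and incubated at 28 °C, read at 36 and 48 h. MIC is the lowest concentration tested showing no growth.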

Hanseniaspora uvarum [8] = assay: Antimicrobial activity against Hanseniaspora uvarum CBS 314 after 48 hr by agar dilution method; settings: CBS 314, 48 h; procedure, shortened: as §3
Hanseniaspora vineae = assay: Antimicrobial activity against Hanseniaspora vineae CBS 2171 after 48 hr by agar dilution method; settings: CBS 2171, 48 h; procedure, shortened: as §3
Hanseniaspora osmophila = assay: Antimicrobial activity against Hanseniaspora osmophila CBS 313 after 48 hr by agar dilution method; settings: CBS 313, 48 h; procedure, shortened: as §3
Hanseniaspora uvarum [9] = assay: Antimicrobial activity against Hanseniaspora uvarum AP23 after 48 hr by agar dilution method; settings: Distaam AP23, 48 h; procedure, shortened: as §3
Candida albicans = assay: Antimicrobial activity against Candida albicans CBS 562 after 48 hr by agar dilution method; settings: CBS 562, 48 h; procedure, shortened: as §3
[10] = system: Schizosaccharomyces pombe; assay: Antimicrobial activity against Schizosaccharomyces pombe Diproval 106 after 48 hr by agar dilution method; settings: Diproval 106, 48 h; procedure, shortened: as §3
Saccharomycodes ludwigii = assay: Antimicrobial activity against Saccharomycodes ludwigii Diproval 120 after 48 hr by agar dilution method; settings: Diproval 120, 48 h; procedure, shortened: as §3
Saccharomyces cerevisiae [11] = assay: Antimicrobial activity against Saccharomyces cerevisiae Diproval 9109 after 48 hr by agar dilution method; settings: Diproval 9109, 48 h; procedure, shortened: as §3
Saccharomyces cerevisiae [12] = assay: Antimicrobial activity against Saccharomyces cerevisiae Diproval 7070 after 48 hr by agar dilution method; settings: Diproval 7070, 48 h; procedure, shortened: as §3
Saccharomyces cerevisiae [13] = assay: Antimicrobial activity against Saccharomyces cerevisiae Diproval 8167 after 48 hr by agar dilution method; settings: Diproval 8167, 48 h; procedure, shortened: as §3
Saccharomyces cerevisiae [14] = assay: Antimicrobial activity against Saccharomyces cerevisiae Diproval 2439 after 48 hr by agar dilution method; settings: Diproval 2439, 48 h; procedure, shortened: as §3
Saccharomyces cerevisiae [15] = assay: Antimicrobial activity against Saccharomyces cerevisiae Diproval 6073 after 48 hr by agar dilution method; settings: Diproval 6073, 48 h; procedure, shortened: as §3
Saccharomyces cerevisiae [16] = assay: Antimicrobial activity against Saccharomyces cerevisiae Diproval 404 after 48 hr by agar dilution method; settings: Diproval 404, 48 h; procedure, shortened: as §3
Enterococcus faecalis = assay: Antimicrobial activity against Enterococcus faecalis DSM 2570 after 48 hr by agar dilution method; settings: DSM 2570, 48 h; procedure, shortened: as §1

Row | Structure (SMILES) | MIC (Escherichia coli [1]) [µg/mL] | MIC (Escherichia coli [2]) [µg/mL] | MIC (Stutzerimonas stutzeri) [µg/mL] | MIC (Pseudomonas aeruginosa) [µg/mL] | MIC [3] [µg/mL] | MIC (Lacticaseibacillus casei) [µg/mL] | MIC [4] [µg/mL] | MIC [5] [µg/mL] | MIC (Bacillus cereus) [µg/mL] | MIC (Micrococcus luteus) [µg/mL] | MIC (Staphylococcus aureus) [µg/mL] | MIC [6] [µg/mL] | MIC (Bacillus licheniformis) [µg/mL] | MIC (Aspergillus fumigatus) [µg/mL] | MIC (Bacillus subtilis) [µg/mL] | MIC (Aspergillus flavus) [µg/mL] | MIC (Aspergillus niger) [µg/mL] | MIC (Rhizopus arrhizus) [µg/mL] | MIC (Trichoderma viride) [µg/mL] | MIC (Setophoma terrestris) [µg/mL] | other results
1 | C=C(CCC1(OC)O[C@H]2C[C@H]3[C@@H]4CC[C@H]5C[C@@H](O[C@@H]6O[C@H](CO)[C@H](O[C@@H]7O[C@H](CO)[C@@H](O)[C@H](O[C@@H]8O[C@H](CO)[C@@H](O)[C@H](O)[C@H]8O)[C@H]7O[C@@H]7O[C@H](CO)[C@@H](O)[C@H](O[C@@H]8O[C@H](CO)[C@@H](O)[C@H](O)[C@H]8O)[C@H]7O)[C@H](O)[C@H]6O)[C@H](O)C[C@]5(C)[C@H]4CC[C@]3(C)[C@H]2[C@@H]1C)CO[C@@H]1O[C@H](CO)[C@@H](O)[C@H](O)[C@H]1O (some centres not stated) [Capsicoside E] | 1000 (≈ 697 µM) | 1000 (≈ 697 µM) | > 1000 | > 1000 | 1000 (≈ 697 µM) | 1000 (≈ 697 µM) | 1000 (≈ 697 µM) | 1000 (≈ 697 µM) | 1000 (≈ 697 µM) | > 1000 | > 1000 | > 1000 | > 1000 | > 1000 | > 1000 | > 1000 | > 1000 | 125 (≈ 87.1 µM) | 500 (≈ 348 µM) | 125 (≈ 87.1 µM) | MIC (Penicillium expansum): 1000 µg/mL (≈ 697 µM); MIC [7]: 50 µg/mL (≈ 34.8 µM); MIC (Hanseniaspora uvarum [8]): 25 µg/mL (≈ 17.4 µM); MIC (Hanseniaspora vineae): 50 µg/mL (≈ 34.8 µM); MIC (Hanseniaspora osmophila): 100 µg/mL (≈ 69.7 µM); MIC (Hanseniaspora uvarum [9]): 25 µg/mL (≈ 17.4 µM); MIC (Candida albicans): 25 µg/mL (≈ 17.4 µM); MIC [10]: 100 µg/mL (≈ 69.7 µM); MIC (Saccharomycodes ludwigii): 50 µg/mL (≈ 34.8 µM); MIC (Saccharomyces cerevisiae [11]): 50 µg/mL (≈ 34.8 µM); MIC (Saccharomyces cerevisiae [12]): 50 µg/mL (≈ 34.8 µM); MIC (Saccharomyces cerevisiae [13]): 50 µg/mL (≈ 34.8 µM); MIC (Saccharomyces cerevisiae [14]): 50 µg/mL (≈ 34.8 µM); MIC (Saccharomyces cerevisiae [15]): 50 µg/mL (≈ 34.8 µM); MIC (Saccharomyces cerevisiae [16]): 50 µg/mL (≈ 34.8 µM); MIC (Enterococcus faecalis): > 1000 µg/mL
2 | COC1(CC[C@@H](C)CO[C@@H]2O[C@H](CO)[C@@H](O)[C@H](O)[C@H]2O)O[C@H]2C[C@H]3[C@@H]4CC[C@H]5C[C@@H](O[C@@H]6O[C@H](CO)[C@H](O[C@@H]7O[C@H](CO)[C@@H](O)[C@H](O[C@@H]8O[C@H](CO)[C@@H](O)[C@H](O)[C@H]8O)[C@H]7O[C@@H]7O[C@H](CO)[C@@H](O)[C@H](O[C@@H]8O[C@H](CO)[C@@H](O)[C@H](O)[C@H]8O)[C@H]7O)[C@H](O)[C@H]6O)[C@H](O)C[C@]5(C)[C@H]4CC[C@]3(C)[C@H]2[C@@H]1C (some centres not stated) [O-METHYLCAPSICOSIDE A] | 1000 (≈ 696 µM) | 1000 (≈ 696 µM) | > 1000 | > 1000 | 1000 (≈ 696 µM) | 1000 (≈ 696 µM) | 1000 (≈ 696 µM) | 1000 (≈ 696 µM) | 1000 (≈ 696 µM) | > 1000 | > 1000 | > 1000 | > 1000 | > 1000 | > 1000 | > 1000 | > 1000 | 125 (≈ 87 µM) | 250 (≈ 174 µM) | 125 (≈ 87 µM) | MIC (Penicillium expansum): 1000 µg/mL (≈ 696 µM); MIC [7]: 25 µg/mL (≈ 17.4 µM); MIC (Hanseniaspora uvarum [8]): 25 µg/mL (≈ 17.4 µM); MIC (Hanseniaspora vineae): 25 µg/mL (≈ 17.4 µM); MIC (Hanseniaspora osmophila): 50 µg/mL (≈ 34.8 µM); MIC (Hanseniaspora uvarum [9]): 50 µg/mL (≈ 34.8 µM); MIC (Candida albicans): 50 µg/mL (≈ 34.8 µM); MIC [10]: 50 µg/mL (≈ 34.8 µM); MIC (Saccharomycodes ludwigii): 50 µg/mL (≈ 34.8 µM); MIC (Saccharomyces cerevisiae [11]): 50 µg/mL (≈ 34.8 µM); MIC (Saccharomyces cerevisiae [12]): 50 µg/mL (≈ 34.8 µM); MIC (Saccharomyces cerevisiae [13]): 50 µg/mL (≈ 34.8 µM); MIC (Saccharomyces cerevisiae [14]): 50 µg/mL (≈ 34.8 µM); MIC (Saccharomyces cerevisiae [15]): 50 µg/mL (≈ 34.8 µM); MIC (Saccharomyces cerevisiae [16]): 50 µg/mL (≈ 34.8 µM); MIC (Enterococcus faecalis): > 1000 µg/mL
